ChEMBL document CHEMBL2321820, “Discovery of HSD-621 as a Potential Agent for the Treatment of Type 2 Diabetes” (ACS Med Chem Lett, 2013)

Assays:
[1] = target: T1, Peroxisome proliferator-activated receptor alpha (Homo sapiens, UniProt Q07869); assay: Inhibition of PPARalpha (unknown origin)
T1 sequence (Q07869 whole entry): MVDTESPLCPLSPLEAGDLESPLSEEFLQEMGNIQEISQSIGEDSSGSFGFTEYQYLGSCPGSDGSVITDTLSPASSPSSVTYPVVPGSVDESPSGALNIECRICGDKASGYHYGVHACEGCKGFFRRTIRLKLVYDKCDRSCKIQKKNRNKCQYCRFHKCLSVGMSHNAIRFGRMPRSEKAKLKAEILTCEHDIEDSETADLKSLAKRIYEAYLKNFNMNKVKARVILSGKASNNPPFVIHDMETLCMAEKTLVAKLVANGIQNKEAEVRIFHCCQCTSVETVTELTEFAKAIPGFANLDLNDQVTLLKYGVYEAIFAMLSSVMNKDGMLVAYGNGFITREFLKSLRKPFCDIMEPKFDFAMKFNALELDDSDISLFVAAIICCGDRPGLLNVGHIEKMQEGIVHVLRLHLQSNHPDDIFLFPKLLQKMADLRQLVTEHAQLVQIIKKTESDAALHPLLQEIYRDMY

[2] = Volume of distribution at steady state in Sprague-Dawley rat at 2 mg/kg, iv; format: ADME, organism-based; design: dose 2 mg/kg, route intravenous; conditions: in vivo, read-out: Vdss
In short: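 Sprague-Dawley rats given a single iv dose of 2 mg/kg in 50% DMSO/50% PEG200. A separate oral arm received 10 mg/kg in 2% Tween/0.5% methyl cellulose in water.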

[3] = Half life in rat liver microsomes; format: ADME, Microsome
[4] = Half life in C57B6 mouse at 2 mg/kg, iv; format: ADME, organism-based; design: dose 2 mg/kg, route intravenous; conditions: in vivo
In short: (§1)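 Male C57B6 mice. IV dose of 2 mg/kg in 50% DMSO/50% PEG200. Oral dose of 10 mg/kg in 2% Tween/0.5% methyl cellulose in water. Values are PK parameters from the iv and po arms.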

[5] = Half life in mouse liver microsomes; format: ADME, Microsome
[6] = Cmax in Beagle dog at 5 mg/kg, po; conditions: in vivo
Canis familiaris = assay: Toxicity in dog at 100 to 1000 mg/kg; format: organism-based, Canis lupus familiaris; design: dose 100-1000 mg/kg; conditions: in vivo
In short: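 Dogs were dosed at 100, 300 and 1000 mg/kg in a 14-day safety assessment and metabolism study.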

[7] = target: T2, Peroxisome proliferator-activated receptor delta (Homo sapiens, UniProt Q03181); assay: Inhibition of PPARbeta (unknown origin)
T2 sequence (Q03181 whole entry): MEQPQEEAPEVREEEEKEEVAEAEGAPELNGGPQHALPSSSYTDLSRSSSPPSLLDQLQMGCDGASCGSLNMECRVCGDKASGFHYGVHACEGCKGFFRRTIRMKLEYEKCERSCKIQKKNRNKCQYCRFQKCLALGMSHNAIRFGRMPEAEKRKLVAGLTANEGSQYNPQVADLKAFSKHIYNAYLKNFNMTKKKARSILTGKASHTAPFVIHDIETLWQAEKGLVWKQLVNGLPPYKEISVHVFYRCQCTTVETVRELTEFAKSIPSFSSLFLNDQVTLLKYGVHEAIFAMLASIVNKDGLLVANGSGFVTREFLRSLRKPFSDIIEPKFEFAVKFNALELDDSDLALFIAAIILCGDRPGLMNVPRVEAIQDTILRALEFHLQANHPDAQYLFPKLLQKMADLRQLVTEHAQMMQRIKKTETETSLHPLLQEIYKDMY

Salmonella typhimurium = assay: Genotoxicity in Salmonella typhimurium by Ames test; format: toxicity, organism-based; conditions: salmonella enterica subsp. enterica serovar typhimurium
[8] = Tmax in Sprague-Dawley rat at 10 mg/kg, po; format: ADME, organism-based; design: dose 10 mg/kg, route oral; conditions: in vivo
In short: (§2)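 SD rats received 2 mg/kg iv in 50% DMSO/50% PEG200, or 10 mg/kg po in 2% Tween/0.5% methyl cellulose in water. PK parameters come from each route.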

[9] = Oral bioavailability in C57B6 mouse at 10 mg/kg; format: ADME, organism-based; conditions: in vivo; in short: as §1
[10] = Oral bioavailability in Beagle dog at 5 mg/kg; conditions: in vivo
Mus musculus [11] = species: Mus musculus; assay: Toxicity in C57B6 DIO mouse assessed as reduction of food intake at 0.3 mg/g of food after 31 days; format: organism-based; conditions: in vivo, po, 744 h
Mus musculus [12] = species: Mus musculus; assay: Antidiabetic activity in C57B6 DIO mouse assessed as reduction in fed insulin level at 0.3 mg/g of food after 31 days by HPLC analysis relative to untreated control; format: functional; design: scale not given: the % may be the effect or the level left
In short: (§3)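 Male C57B6 mice, 5.5–7 months old, kept on a 35.5% fat diet for 4 months. Compound was mixed into food at 0.3 mg drug/g food for 31 days. Controls received diet 12492. Glucose and insulin were measured fed and fasting.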

Mus musculus [13] = species: Mus musculus; assay: Toxicity in C57B6 DIO mouse assessed as elevation of alanine aminotransferase at 0.3 mg/g of food after 31 days; format: organism-based; conditions: in vivo, po, 744 h
Mus musculus [14] = assay: Ex vivo inhibition of 11beta-HSD1 in C57B16 mouse epididymal fat assessed as conversion of [3H]-cortisone to [3H]-cortisol at 10 mg/kg, po after 5 hrs by HPLC analysis relative to vehicle-treated control; format: functional
In short: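 Mice were dosed orally at 10 mg/kg. Epididymal fat was collected 5 h after dosing for the ex vivo readout.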

[15] = Oral bioavailability in Sprague-Dawley rat at 10 mg/kg; format: ADME, organism-based; conditions: in vivo; in short: as §2
Mus musculus [16] = species: Mus musculus; assay: Toxicity in C57B6 DIO mouse assessed as elevation of aspartate aminotransferase at 0.3 mg/g of food after 31 days; format: organism-based; conditions: in vivo, po, 744 h
[17] = AUC in Sprague-Dawley rat at 10 mg/kg, po; format: ADME, organism-based; design: dose 10 mg/kg, route oral; conditions: plasma; in short: as §2
Mus musculus [18] = species: Mus musculus; assay: Antidiabetic activity in C57B6 DIO mouse assessed as reduction in fed glucose level at 0.3 mg/g of food after 31 days by HPLC analysis relative to untreated control; format: functional; design: scale not given: the % may be the effect or the level left; in short: as §3
[19] = Clearance in C57B6 mouse at 2 mg/kg, iv; format: ADME, organism-based; design: dose 2 mg/kg, route intravenous; conditions: in vivo; in short: as §1
[20] = Clearance in Sprague-Dawley rat at 2 mg/kg, iv; format: ADME, organism-based; design: dose 2 mg/kg, route intravenous; conditions: in vivo; in short: as §2
[21] = Clearance in Beagle dog at 2 mg/kg, iv; format: ADME, organism-based, Canis lupus familiaris; design: dose 2 mg/kg, route intravenous; conditions: in vivo
In short: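 Male dogs were given 2 mg/kg intravenously in 50% DMSO/50% PEG200.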

[22] = Half life in Sprague-Dawley rat at 2 mg/kg, iv; format: ADME, organism-based; design: dose 2 mg/kg, route intravenous; conditions: in vivo; in short: as §2
[23] = Cmax in C57B6 mouse at 10 mg/kg, po; format: ADME, organism-based; design: dose 10 mg/kg, route oral; conditions: in vivo; in short: as §1
[24] = Cmax in Sprague-Dawley rat at 10 mg/kg, po; format: ADME, organism-based; design: dose 10 mg/kg, route oral; conditions: in vivo; in short: as §2

## C[C@@H]1CN(c2ccc(F)cc2C(F)(F)F)CCN1S(=O)(=O)c1ccc([C@@](O)(C(N)=O)C(F)(F)F)s1
[1]
  IC50: > 100 µM
[2]
  Vd: 3.8 L/kg
[3]
  half-life: > 30 min
[4]
  half-life: 366 min
[5]
  half-life: > 30 min
[6]
  Cmax: 1440 ng/mL
Canis familiaris
  Activity: Non-toxic
[7]
  IC50: > 100 µM
Salmonella typhimurium
  Activity: Non-toxic
[8]
  Tmax: 1.8 h
[9]
  bioavailability: 67%
[10]
  bioavailability: 54%
Mus musculus [11]
  Activity: Non-toxic
Mus musculus [12]
  Activity: 44%
Mus musculus [13]
  Activity: Non-toxic
Mus musculus [14]
  inhibition in vivo at 10 mg/kg: 75%
[15]
  bioavailability: 61%
Mus musculus [16]
  Activity: Non-toxic
[17]
  AUC: 6540 ng·h/mL
Mus musculus [18]
  Activity: 19%
[19]
  clearance: 9 mL/min/kg
[20]
  clearance: 8 mL/min/kg
[21]
  clearance: 1 mL/min/kg
[22]
  half-life: 516 min
[23]
  Cmax: 987 ng/mL
[24]
  Cmax: 656 ng/mL
